Source: the EternaBench riboswitch data

Tested on: MS2 coat protein
Assay: apparent Kd, MS2 coat protein; higher = weaker binding; RNA-MaP array; FMN 200 µM where present
Procedure, shortened: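 Each design was made on Illumina sequencing-chip clusters by stalled E. coli RNA polymerase and titrated with SNAP-549-labelled MS2 coat protein from 0.7 or 1.5 nM, doubling to 3 µM, in the absence and then the presence of constant ligand. The buffer was 100 mM Tris-HCl pH 7.5, 80 mM KCl, 4 mM MgCl2, BSA, DTT, yeast tRNA and Tween-20. The apparent Kd is the median of filtered per-cluster fits of binding curves, with green signal normalised to red-channel RNA signal and control-cluster median Fmax.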

[1] = designed as: OFF switch for flavin mononucleotide, no ligand
[2] = ligand present: flavin mononucleotide, designed as: OFF switch for flavin mononucleotide
[3] = designed as: ON switch for flavin mononucleotide, no ligand
[4] = ligand present: flavin mononucleotide, designed as: ON switch for flavin mononucleotide

UUAAUGUGAGGAUAUCAAGUGUGAUAGAGUAAUGGUAAAUAUGAGAAGGCACAUGAGGAUCACCCAUGUUCUUC
apparent Kd [1]: 15.7 nM
apparent Kd [2]: 17.4 nM

UGAGCGACCACAGGAUAUACUCGGGAAGACCAAGUAGAAGGGUGGAAGAGCGUGCAGUGACAUGAGGAUCACCCAUGUGGUUGU
apparent Kd [3]: 143 nM
apparent Kd [4]: 97.3 nM

UAUCUAGGCGAAGGAUAUCCGUCGCGAGAUACUGGAGAAGGUCGCCUUGAUACAUGAGGAUCACCCAUGUGGCGGGUGAACCAA
apparent Kd [1]: 37.9 nM
apparent Kd [2]: 16.4 nM

AUUUUUUAUGUAGGAUAUGCUUGUGGUAAGAUAGCAGAAGGACAUGAGGAUCACCCAUGUUAAUGAUAGAGAUUUUAGGUUGGU
apparent Kd [1]: 42.6 nM
apparent Kd [2]: 69.2 nM

GAGCCCUAAGGAUAUAGAAGGUCCAACAUGAGGAUCACCCAUGUACGGUGUGGACGUGGGCUAGAAGGUGGAACUU
apparent Kd [1]: 188 nM
apparent Kd [2]: 147 nM

GCCUUAUCCGUCAGGAUAUACAGCCGCUAGUUGUUGUAGAAGGGACAUGAGGAUCACCCAUGUACGUACCAUUG
apparent Kd [1]: 20.3 nM
apparent Kd [2]: 30.7 nM

AAUUUCAGAUGAGGAUAUUGACAUGAGGAUCACCCAUGUAUUUGGGAAUGUUUACUGAAUUCUUACGAGAAGGUAUACGAACUU
apparent Kd [1]: 296 nM
apparent Kd [2]: 200 nM

GGGCCGGUGGAGAAGGAGCUUACGAAACGUAGGCUAGGAUAUCCACAUGAGGAUCACCCAUGUGGGAAUAUCUGAUUUUCACAG
apparent Kd [1]: 4.4 nM
apparent Kd [2]: 4.48 nM

CUAUGAGGAAUAGGAUAUUCGAUCAUGAGGAUAGAAGAAGGGUUACAUGAGGAUCACCCAUGUAUGCACAUGAGGAUCCCUUAG
apparent Kd [1]: 235 nM
apparent Kd [2]: 226 nM

UUCAGCUUGACAGGAUAUACAUCACUGCGAAAGCAGUGUAUCUUAAUAACAUGAGGAUCACCCAUGUAGAAGGGUCGAGCUGAA
apparent Kd [1]: 18.4 nM
apparent Kd [2]: 32.7 nM

GGUGGACAUGAGGAUCACCCAUGUGAGGAUAUCGGCCGGUUCGCGGUGGCUGGCGUCUCGAGAAGGCACAUAGU
apparent Kd [1]: 99.1 nM
apparent Kd [2]: 139 nM

UCGAAACAUGAGGAUCACCCAUGUGCUCACGACAUAGGAUAUACUAGCUCGAAGAGCUGCGUAGAAGGGUGAAGUG
apparent Kd [3]: 45.9 nM
apparent Kd [4]: 26.8 nM

UUGUUGUAUGUAGGAUAUGCAUAUUAUUAUUAUGCAGAAGGACAUGAGGAUCACCCAUGUAUGUUAUUAUUAUAUGUUAUAUGU
apparent Kd [1]: 33.6 nM
apparent Kd [2]: 42.6 nM

CCGAUAAAUGGAGGAUAUGGAGCCUUAUUGGCUCCAGAAGGCUAAUAACAUGAGGAUCACCCAUGUCGGCGGUCUAAUGACCGA
apparent Kd [3]: 81.3 nM
apparent Kd [4]: 33 nM

AAAUAGAUACAUGAGGAUCACCCAUGUUAAUAGGUGUUUGUCAGAAGGCAUUAUGAGAGAAUUAAUGAGGAUAUGAAAUAUGAU
apparent Kd [3]: 39.3 nM
apparent Kd [4]: 22.8 nM

CUUCUGUGAGGAUAUGUGAACCCGUGCCGAAAGGAUGGGAAACAGAAGGCACAUGAGGAUCACCCAUGUAAAAU
apparent Kd [1]: 35.3 nM
apparent Kd [2]: 179 nM

GACUGCCGAGGAUAUACAUGAGGAUCACCCAUGUGCUUCAGCAUUUUUUGAUGCAUGGGUAGAAGGCGGUAGUU
apparent Kd [1]: 453 nM
apparent Kd [2]: 326 nM

UUGGACGUCGUAGGAUAUGUAGGAUAUUCCUACAUGAGGAUCACCCAUGUUGACAAGGAAGAAGGACAGAAGGACGAUGUCCAU
apparent Kd [3]: 5.37 nM
apparent Kd [4]: 3.37 nM

AUACUUAAUGAAGGAUAUCUCAGCAUAAACCUGAGAGAAGGUCAUUAUUACAUGAGGAUCACCCAUGUUGUAGUUAAUGGGUAA
apparent Kd [1]: 352 nM
apparent Kd [2]: 341 nM

AAGUAGAUCCGAGGAUAUACAAUCCGGAAACGGUACAUGAGGAUCACCCAUGUAGAAGGCGGAUCUACAGGUACUAAAGUACCU
apparent Kd [1]: 5.58 nM
apparent Kd [2]: 7.98 nM

CUAAAUCAUGUAGGAUAUGCAUGGCGAAGCUACGCAGAAGGACAUGAGGAUCACCCAUGUCUCUCCGUCUGGGUACAGACGGAG
apparent Kd [1]: 18.9 nM
apparent Kd [2]: 120 nM

AUUCCCGGUGUUAGGAUAUCCAACGCCCACGCGAUGGAGAAGGGACAUGAGGAUCACCCAUGUAGAGCUGCAUC
apparent Kd [1]: 14.3 nM
apparent Kd [2]: 14.5 nM

AAUUUAAUACAUGAGGAUCACCCAUGUAAUACUUGUAAGAUCAAGGAUAUCAGCUCGUUUAGAGCUGAGAAGGUGAUCACAUGU
apparent Kd [3]: 58.2 nM
apparent Kd [4]: 198 nM

UUGCGGUAGGAGAAGGACAGAGGCUUAAUUACAUACAUGAGGAUCACCCAUGUAGGAUAUCCUACCUAACGCGGACUCCUCCAG
apparent Kd [1]: 7.65 nM
apparent Kd [2]: 7.83 nM

CCCGGCGUGUCGCUACGCCGAGAGCAGGAUAUUCCGCCGUGAUCUACAUGAGGAUCACCCAUGUGGAAGAAGGGCUACACAAAA
apparent Kd [1]: 14.2 nM
apparent Kd [2]: 122 nM

GCACUGGAUGUAGGAUAUCAGGACGAUAAGUCCUGAGAAGGACAUGAGGAUCACCCAUGUGCCUUAACCAGUGCAUAUAAUAUA
apparent Kd [1]: 12.9 nM
apparent Kd [2]: 17.3 nM

AGCUAGUCAGGAUAUGCGUGAAGAAUAAAACAAAUAACAACGCAGAAGGGACAUGAGGAUCACCCAUGUUAGCA
apparent Kd [1]: 30.7 nM
apparent Kd [2]: 19.5 nM

GUUUCGUCAGGAUAUGUGGCUUCGAUCGUGCGAAGAAGGCUACAGAAGGCACAUGAGGAUCACCCAUGUUCGUC
apparent Kd [2]: 34.6 nM

GUGAAGUAAGGAUAUACAUGAGGAUCACCCAUGUAAGGGAAGGUGAUGGGAGUAGAUAGUAGAAGGUACGAGGA
apparent Kd [1]: 120 nM
apparent Kd [2]: 81.9 nM

UUCAAAUUCGUAGGAUAUGUAUAUAUUUUCUACAUGAGGAUCACCCAUGUUACCAUUUUUUAUUGACAGAAGGACGUAAUCUAA
apparent Kd [3]: 34.6 nM
apparent Kd [4]: 13.8 nM

GGAUAGGACAGAGGAUAUACGUGCUAGAGAUACUAGCAAAAUUUCCUCACAUGAGGAUCACCCAUGUAGAAGGCUCUCCUAUCG
apparent Kd [1]: 8.7 nM
apparent Kd [2]: 31.5 nM

UUAUACGUUGAGGAUAUGCGACUGUUUUAAGUUGUAGAAGGCGAUACAUGAGGAUCACCCAUGUUUAUGGGCAU
apparent Kd [1]: 240 nM
apparent Kd [2]: 327 nM

UCUGAUAUUCCCGUGCCUCCAACACAGGAUAUCCGUCACAACAUGAGGAUCACCCAUGUCCGGGAGGAGAAGGGUGUGGAGAGU
apparent Kd [3]: 91.3 nM
apparent Kd [4]: 21.5 nM

GUCGGAAACGACAAACGUAGCAUACGAGAAGGCUGAUCCACGACAUGAGGAUCACCCAUGUAUUUAGAGGAUAUUGGAUGCUAC
apparent Kd [3]: 126 nM
apparent Kd [4]: 20.3 nM

AUAUUUUUGUAGAAGGUACGUGAUUAGUCAAAGUAAGGAUAUACUGACAUGAGGAUCACCCAUGUUUUAAUAGUUAACAGUUCU
apparent Kd [3]: 12.9 nM
apparent Kd [4]: 8.01 nM

GGGCCCGGAGGAUAUACAUGAGGAUCACCCAUGUAUGUGUGUGUUAUUGCGCGCGCGUGUAGAAGGCCGGGCCC
apparent Kd [1]: 19.9 nM
apparent Kd [2]: 80.2 nM

GUAGCAUACCGAGGAUAUUCAUAUAAUAAAUAAACAUGAGGAUCACCCAUGUGGCGAAAGCCUAGGGAGAAGGCGGAAUGCUAC
apparent Kd [3]: 240 nM
apparent Kd [4]: 22.6 nM

UGUCAUUUACAGAAGGGUAGUUGGGUUUUACAUGAGGAUCACCCAUGUUUUACAGGAUAUGUGUUUUGUUACUAUUAAAGUUCA
apparent Kd [1]: 66.5 nM
apparent Kd [2]: 123 nM

AAGUAGGUAGGAUAUACAUGGAUAUACAUUCAUGUGGACCUACAUGAGGAUCACCCAUGUAGAAGGACCUACAA
apparent Kd [1]: 34.8 nM
apparent Kd [2]: 64.2 nM

CAGUUCUGAGGAUAUCCAUCCUCCUACAUGAGGAUCACCCAUGUUUCCCUCUGGGUUUUCGGAGAAGGCAGUUAUU
apparent Kd [1]: 321 nM
apparent Kd [2]: 556 nM

CACGGCUUAGGAUAUACAUGAGGAUCACCCAUGUGGGAAAGCCAAGGCGUGGUAAAGUGUAGAAGGAAGAAGGA
apparent Kd [1]: 13.4 nM
apparent Kd [2]: 14.9 nM

GACGAACAUGAGGAUCACCCAUGUAAAGACGUACAAGGAUAUGUGUGGAAACCGUACUAUACAGAAGGUGUCUGUC
apparent Kd [3]: 53.5 nM
apparent Kd [4]: 25.5 nM

UCUAUGUAAGAGAAGGAGGACUUCAUGAGGAUCACCCAUGUGUUAGUACUUAGGAUAUUUGACAACAUGAGGAUCACCCAUGUC
apparent Kd [3]: 65.7 nM
apparent Kd [4]: 61.7 nM

CAGGUAGACUGAGGAUAUACACUAAACAGCUAGUCUAUCUAGCUGCCUACAUGAGGAUCACCCAUGUAGAAGGCAGUCUGCCUG
apparent Kd [1]: 15.8 nM
apparent Kd [2]: 18.2 nM

UUAAAUCGAAACAUGAGGAUCACCCAUGUGUUGUGGUUAAUAUAGGAUAUGUGUAUACUUUUAUGACAGAAGGAUGAUGAUACU
apparent Kd [3]: 16.2 nM
apparent Kd [4]: 13.2 nM

ACAAAUGGAGGAUAUACAUGAGGAUCACCCAUGUUUAUCCUACAUAUGUGAUCCUCAUGUAGAAGGCCAUAUGA
apparent Kd [1]: 11 nM
apparent Kd [2]: 10.6 nM

CGCUAGGAUGGGUCUAAUGGACCUCAGGAUAUGCUUGUACAUGAGGAUCACCCAUGUAAUAUUGUGCAGAAGGGAGGAUCCACG
apparent Kd [3]: 18.9 nM
apparent Kd [4]: 6.56 nM

GGAAUCUAGUCAGGAUAUCGGGCAAUAAUUGCACGAGAAGGGACAUGAGGAUCACCCAUGUACACCUCUGGUGAGUCUCGCAGG
apparent Kd [1]: 16 nM
apparent Kd [2]: 44.3 nM
